Results published in the EternaBench riboswitch data.

System: MS2 coat protein
Assay: apparent Kd, MS2 coat protein; higher = weaker binding; RNA-MaP array
Summary of the method: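 On an Illumina sequencing chip, sequenced DNA templates served for transcription of the designed RNAs, which were then bound at room temperature by fluorescently labeled MS2 coat protein at 1.5 nM to 3 μM, with or without input ligand. Apparent Kd is the median of the fits to each cluster's binding curve. Only designs measured on at least 10 clusters were kept.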

[1] = designed as: OFF switch for flavin mononucleotide, no ligand
[2] = ligand present: flavin mononucleotide, designed as: OFF switch for flavin mononucleotide
[3] = designed as: ON switch for flavin mononucleotide, no ligand
[4] = ligand present: flavin mononucleotide, designed as: ON switch for flavin mononucleotide
[5] = designed as: OFF switch for theophylline, no ligand
[6] = ligand present: theophylline, designed as: OFF switch for theophylline
[7] = designed as: OFF switch for tryptophan, no ligand
[8] = ligand present: tryptophan, designed as: OFF switch for tryptophan

## AUGUCACAUGAGGAUCACCCAUGUAUGGAUACCAGUUUAGUGAAUAACCCUUGGCAGCCAAGGAUGCGACAGAAAUCCGGAAAAC
Designed as: ON switch for theophylline, no ligand
  apparent Kd: 21.3 nM
Ligand present: theophylline, designed as: ON switch for theophylline
  apparent Kd: 21.1 nM

## GUCGCAUGAGGAUAUACAUGAGGAUCACCCAUGUAUCUACGCAUGGGAAGACACCAAUGUAGAAGGCAUCUCAA
[1]
  apparent Kd: 64.2 nM
[2]
  apparent Kd: 21.5 nM

## AUAGAACAUGAGGAUCACCCAUGUAGAAAAUCAGCAGGAUAUGUGAUCACUCCGUAAUUGACAGAAGGGCUAACAA
[3]
  apparent Kd: 68.2 nM
[4]
  apparent Kd: 28.8 nM

## GUCGGUGCAGGAUAUCGAGGCGCCAACAUGAGGAUCACCCAUGUGUGUGAUCGGGUGCACCGAGAAGGGCACUUGC
[1]
  apparent Kd: 110 nM
[2]
  apparent Kd: 345 nM

## CCGCGACAUGAGGAUCACCCAUGUGAUUUGACCUCCGGCACGAGAAGGUUCCGACCAAACGGCCGAAAGGAUAUCGUCCCAGAG
[3]
  apparent Kd: 64.1 nM
[4]
  apparent Kd: 38.6 nM

## ACAGAACGAGGAUAUCCACUUUGAUACAUGAGGAUCACCCAUGUCCUGAAAGUGUUUCAGGGAGAAGGCGUACCUA
[1]
  apparent Kd: 18 nM

## UGCCUCCAGCGAGGAUAUAUGUAGAGAUACACCAUAGAAGGCGCUGUAGUGGAACAUGAGGAUCACCCAUGUGACCUCGCCCGG
[1]
  apparent Kd: 13.2 nM
[2]
  apparent Kd: 17.6 nM

## CGGCGCUUAGGAUAUUAGAGAUGCAACAUGAGGAUCACCCAUGUGAUGAGGGUUGGCAGCUAAGAAGGAAGCAUCC
[1]
  apparent Kd: 86 nM
[2]
  apparent Kd: 61.5 nM

## UGAGAACAUGUCUUUAAGUUUACCUCUGAUACCAGAUUGAAAGGCAUCCCUUGGCAGCAGCAUACAUGAGGAUCACCCAUGUCCU
[5]
  apparent Kd: 111 nM
[6]
  apparent Kd: 138 nM

## AUCACAACCAAGAAGGGUCAGAUAACUCGAGAGACAGGAUAUUGAACAACAUAGUCAACAUGAGGAUCACCCAUGUAAAAUAAA
[3]
  apparent Kd: 54 nM
[4]
  apparent Kd: 24.2 nM

## UCACAUGAGGAUCACCCAUGUAAAUCACACGACGGUGCUGUCAAGGAUAUGUUACGCUCAGGGCUACAGAAGGUGAUGGUCAAG
[3]
  apparent Kd: 52.7 nM
[4]
  apparent Kd: 25.2 nM

## GUACCGUAAACGGCCGCCACUGACAUGAGGAUCACCCAUGUGCUGGUGGUGCACAACCUCAGGUUCAGGACCGGGUUUCCGAGCU
[7]
  apparent Kd: 25.1 nM
[8]
  apparent Kd: 55 nM

## GAAAGGUGAGGAUAUACAUGAGGAUCACCCAUGUGUAGAAAUAGAAAGAAAAUCUCAAGUAGAAGGCACAAACA
[1]
  apparent Kd: 11.3 nM
[2]
  apparent Kd: 13.7 nM

## GAGCGCAGUUUACAACAUACUAACACAGAUACCAGAAAUUUUAUGUUCCCUUGGCAGCUGACAACAUGAGGAUCACCCAUGUGCU
[5]
  apparent Kd: 17.1 nM
[6]
  apparent Kd: 17.7 nM

## CUGCCACGAACGGCCGCCACUUACAUGAGGAUCACCCAUGUGCCUGCGCACAAAGAAUGUCAAGAAAGGACCGGGUUCAAAUAGU
[7]
  apparent Kd: 61.3 nM
[8]
  apparent Kd: 66.8 nM

## CAUACGCCGCAGAAGGAGUCGAGUCCGUUUCAACUAGGAUAUGCCAGAACAUGAGGAUCACCCAUGUUGCGGGUGCAGCUCAAU
[1]
  apparent Kd: 37.8 nM
[2]
  apparent Kd: 38.9 nM

## GGAUUGAUAGGAUAUACAUAGAUGUAGGAGCCUUCACUCCCACAUGAGGAUCACCCAUGUAGAAGGAUCAGUAA
[1]
  apparent Kd: 12.1 nM
[2]
  apparent Kd: 23.6 nM

## UGGGAUAGCCAGAAGGUGGAAGCAACAACUGUCCAAGGAUAUGGUUGUUAUAAGGCAUCACACAUGAGGAUCACCCAUGUUAAU
[3]
  apparent Kd: 83.2 nM
[4]
  apparent Kd: 35.2 nM

## AACACACCAAAUGAUACCAGCUACAACAUGAUACAAAACCACAUGAGGAUCACCCAUGUAAGCCCUUGGCAGCAUACUACUGUAA
[5]
  apparent Kd: 18.1 nM
[6]
  apparent Kd: 42.5 nM

## GAUUAAAAGAUAGGAUAUUUUGAAAUCGUCACAUGAGGAUCACCCAUGUAUGGCCUGGGCAAUCAAAAGAAGGAUCUUUCUGAU
[1]
  apparent Kd: 11.2 nM
[2]
  apparent Kd: 6.84 nM

## GACCAUCACCAGAAGGUCCUCCACCAGCGAGAUCCGACAUGAGGAUCACCCAUGUACUGUGGAUGGAAGGAUAUGGAAGGCUCU
[1]
  apparent Kd: 46.9 nM
[2]
  apparent Kd: 116 nM

## UGGGUUACCUCAGGAUAUCGCCUUGUACAUGAGGAUCACCCAUGUAGUAUCGGCCGUGUGUGCAUCGAGAAGGGAGUAACCUUC
[1]
  apparent Kd: 75.2 nM
[2]
  apparent Kd: 53.5 nM

## GGAAUCGGAUUAGAGGAUAUCGAUCUGUUAACAUGAGGAUCACCCAUGUGGACGCUUCAUUCGAACGAGAAGGCUAGAUGGACACC
[3]
  apparent Kd: 23.8 nM
[4]
  apparent Kd: 16.8 nM

## UAGCGACAUGAGGAUCACCCAUGUCCCGGCUACUAAGGAUAUGCAGUGAUUGAAAGGAAGGCAGAAGGUAGUGCAG
[3]
  apparent Kd: 25.3 nM
[4]
  apparent Kd: 12.7 nM

## CGGCUCAUAAUGGAUACCAGUCCAGCAUAGAAACCUUGACACAUGAGGAUCACCCAUGUUGACCCUUGGCAGCCAUUGAUCAUAC
[5]
  apparent Kd: 22.4 nM
[6]
  apparent Kd: 133 nM

## CGCCCGAAAGGAUAUACAUGAGGAUCACCCAUGUUUCUAGCAAAAUGACCCUCAAUUCGUAGAAGGUUCCGAGU
[1]
  apparent Kd: 32.6 nM
[2]
  apparent Kd: 36.1 nM
